KCNQ1 block – inhibitors of human KCNQ1 channel, primary screen, cell-based, thallium flux, high-throughput | AID 2642, 2010 | actives 1.3% (n = 310,000) | CHO-K1 KCNQ1, FluxOR thallium flux fluorescence; stronger effect = higher value | B-score at 10 µM;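 active = compounds whose thallium flux B-score, printed positive for inhibition, exceeds three library SD while starting fluorescence stays within three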;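 note: channel opened by potassium depolarization with thallium stimulus after 20 min compound exposure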
KCNK9 block – KCNK9 potassium channel inhibitors, primary screen, HEK293 cells, thallium flux; B-score at 10 µM; Potassium channel subfamily K member 9 (Homo sapiens), Q9NPC2; FluxOR thallium flux fluorescence; stronger effect = lower value; actives 1.2% (n = 310,000);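 active = ratio B-score over 3 SD below the library mean, with starting fluorescence within 5 SD of its mean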;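 note: negative B-score means less thallium flux so channel inhibition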
hERG rescue – hERG rescue from dofetilide block, primary screen, cell-based, CHO-hERG, FluxOR thallium flux, dofetilide IC70; dofetilide IC70 present; Voltage-gated inwardly rectifying potassium channel KCNH2 (Homo sapiens), Q12809; AID 1511, 2009; actives 0.51% (n = 310,000); activation (rescue from dofetilide block), less the hit threshold, % at 10 µM;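 active = activation above the mean of controls blocked by dofetilide plus 5 SD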;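 note: thallium influx through hERG after potassium depolarization seen as dye fluorescence rise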
Kir21 inh – inhibitors of mouse Kir2.1 inward-rectifier potassium channel. Inward rectifier potassium channel 2 (Mus musculus), P35561. HEK293-Kir2.1, FluxOR thallium flux fluorescence; stronger effect = lower value. B-score at 10 µM. actives 0.85% (n = 310,000);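 active = fluorescence ratio B-score at or below minus 3 SD of library scores, with starting-brightness B-score within 2 SD, cut at about -4.2 in these data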;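 note: channel flux triggered by added potassium and thallium sulfate stimulus; B-score of peak minus minimum fluorescence over baseline after thallium stimulus; more negative B-score means stronger Kir2.1 block with less thallium influx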
KCNQ1 pot – potentiators or activators of KCNQ1 channel, primary screen, cell-based, thallium flux, high-throughput | Potassium voltage-gated channel subfamily KQT member 1 (Homo sapiens), P51787 | CHO-K1 KCNQ1, thallium flux FluxOR fluorescence; stronger effect = higher value | B-score at 10 µM | actives 0.35% (n = 310,000);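 active = fluorescence ratio B-score, a plate-corrected score, at least three library SD, with initial intensity B-score within 5 SD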
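Medium – assay buffer, equal DMSO in all wells · Material – CHO-K1 cell line with stable KCNQ1 potassium channel expression · Signal – kinetic FluxOR thallium fluorescence, 10-s 1-Hz baseline, 110-s post-stimulus read · Compound – single concentration per compound, DMSO matched to controls · Schedule – 37 °C overnight plating, 90-min dark dye load, 20-min compound pretreatment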
KCNK3 inh – human KCNK3 channel inhibitors, primary screen, CHO cells, FluxOR thallium flux, B-score | Potassium channel subfamily K member 3 (Homo sapiens), O14649 | FluxOR fluorescence; stronger effect = lower value | B-score at 10 µM | actives 0.84% (n = 340,000);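 active = B-score under library mean minus 4 SD, starting fluorescence ratio at most library mean plus 5 SD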;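 note: more negative B-score means stronger inhibition of thallium flux through KCNK3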
Target sequence (O14649 whole entry, looked up): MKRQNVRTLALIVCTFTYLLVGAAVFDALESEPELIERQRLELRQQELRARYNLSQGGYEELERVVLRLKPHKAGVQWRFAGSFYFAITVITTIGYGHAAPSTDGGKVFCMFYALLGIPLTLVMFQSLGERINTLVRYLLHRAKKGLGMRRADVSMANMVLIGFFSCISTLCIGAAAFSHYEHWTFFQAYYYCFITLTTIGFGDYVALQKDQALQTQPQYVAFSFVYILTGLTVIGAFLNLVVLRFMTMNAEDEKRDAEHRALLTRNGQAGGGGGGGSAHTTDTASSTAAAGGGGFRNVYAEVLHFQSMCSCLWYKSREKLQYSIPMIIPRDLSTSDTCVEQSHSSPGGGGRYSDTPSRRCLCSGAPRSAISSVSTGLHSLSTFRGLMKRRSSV
KCNK9 block conf – KCNK9 potassium channel inhibitors, confirmation, HEK293 cells, thallium flux, duplicate; shares compounds with KCNK9 block; FluxOR thallium flux fluorescence; inhibition, % at 10 µM; actives 43% (n = 4,900); AID 492992, 2010;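 active = thallium signal inhibited by more than 5 SD of the compound-free buffer control wells, on both duplicate plates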
Kir2-1 spec – mouse Kir2.1 channel inhibition, confirmation, selectivity assay for KCNK9 modulator project, cell-based, HEK293, thallium flux; inhibition, % at 10 µM; actives 4% (n = 4,900); shares compounds with KCNK9 block; Kir2.1 cells, FluxOR thallium flux fluorescence;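 active = thallium signal drop more than 5 SD beyond the mean of the no-compound control wells, seen in both duplicate plates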;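 note: signal is fluorescence rise after thallium addition divided by baseline fluorescence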
KCNK9 uninduced – thallium flux in non-induced HEK293 cells, confirmation, counter-screen for KCNK9 inhibitor project, cell-based, second counter screen, non-induced KCNK9-HEK293; actives 40% (n = 4,900); inhibition, % at 10 µM; AID 492997, 2010; FluxOR thallium flux; shares compounds with KCNK9 block;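 active = thallium signal drop beyond 5 SD of the untreated control mean, on both duplicate plates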
Each line names hits and unclear results; the compound was inactive in the other large screens (follow-up assays come after a bar, where shown). Shown are actives, neighbours in structure and some others; about 3.8% of the full set was active somewhere.

O=C1N[C@@H](Cc2c[nH]c3ccccc23)COC(=O)[C@@H](Cc2ccc(F)cc2)CC/C=C/C[C@@H]1CC(=O)N(CCO)Cc1ccccc1	none (no result: KCNQ1 block, KCNK9 block, hERG rescue, Kir21 inh, KCNQ1 pot)
COC(=O)c1nnn(-c2ccsc2C(=O)OC)c1C(=O)OC	none
CN(c1ccc([N+](=O)[O-])cc1C(=O)Nc1ccccc1)C1CCCCC1	KCNK9 block -12.5 | KCNK9 block conf 30.0% | Kir2-1 spec inactive | KCNK9 uninduced 42.0%
COc1cnc(SCc2ccc(Cl)cc2Cl)nc1Cl	none | KCNK9 block conf inactive | Kir2-1 spec inactive | KCNK9 uninduced 29.5%
O=C(Nc1ccc(Br)cn1)c1cccc2ccccc12	none
CCCCCCCCCCOC(=O)Cn1c(COc2ccc(Cl)cc2)[n+](C)c2ccccc21	KCNK9 block -10.5 | KCNK9 block conf 72.5% | Kir2-1 spec 49.5% | KCNK9 uninduced inactive
CN(C)S(=O)(=O)c1cccc(NC(=S)Nc2ccc(Cl)cc2Cl)c1	none
CC(=O)c1ccc(OCc2ncc(C(F)(F)F)cc2Cl)cc1	none
N#Cc1cc(-c2ccc(Cl)cc2)cn(Cc2c(Cl)cccc2Cl)c1=O	none
Cc1c(Cl)cccc1NC(=S)N(CCN(C)C)C(C)c1ccco1 (stereo not given)	none | KCNK9 block conf inactive | Kir2-1 spec inactive | KCNK9 uninduced inactive
CCCCn1c(SCC(=O)N(CC)C2CCS(=O)(=O)C2)nc2cc(S(N)(=O)=O)ccc21 (stereo not given)	none
COc1ccc(-c2cc(C)no2)cc1S(=O)(=O)N1CCCN(Cc2ccccc2Cl)C1	KCNK9 block -15.6 | KCNK9 block conf 32.0% | Kir2-1 spec inactive | KCNK9 uninduced 32.0%
Cc1ccc(NC(=S)N=Nc2c(O)n(C)c3ccc(S(=O)(=O)N4CCOCC4)cc23)cc1C	none
O=C(COc1ccc2c(c1)OCO2)Nc1ccccc1F	none
Cc1ccsc1C(=O)N1CCN(c2ccccn2)CC1	KCNK9 block -8.1 | KCNK9 block conf inactive | Kir2-1 spec inactive | KCNK9 uninduced inactive
CCN(CC)c1ccc(/C=N/N2CCN(Cc3ccccc3)CC2)c(O)c1	none | KCNK9 block conf inactive | Kir2-1 spec inactive | KCNK9 uninduced inactive
Cc1ccc(/C(=N\O)c2oc3c(C)c4oc(=O)cc(C)c4cc3c2C)cc1	KCNQ1 block 8, KCNK9 block -9.3 | KCNK9 block conf 28% | Kir2-1 spec inactive | KCNK9 uninduced 44%
Cc1cc(C)c(OCC(=O)Nc2ccccc2N2CCOCC2)c(C)c1	KCNK9 block -10.2, KCNK3 inh -10 | KCNK9 block conf inactive | Kir2-1 spec inactive | KCNK9 uninduced 48.5%
Cc1ccc2nc(SCC(=O)Nc3cc(C)on3)c(C)cc2c1	none
C=CCOc1cccc(C(=O)N2CCCC(CCC(=O)NCc3ccccc3F)C2)c1 (stereo not given)	none
OCC1(CCc2ccccc2)CCN(Cc2ccc(OC(F)F)cc2)CC1	none
Cc1cccnc1NC(=O)CCNC(=O)c1ccc(Br)cc1	none
Brc1ccc(N=Nc2ccc3ccccc3n2)cc1	KCNK9 block -10 | KCNK9 block conf 42% | Kir2-1 spec inactive | KCNK9 uninduced 82%
N#Cc1ccc(C(=O)Nc2cccc3ccccc23)c(F)c1	none
C/C(=N\Nc1nc(C(C)(C)C)cs1)c1ccccc1	none | KCNK9 block conf inactive | Kir2-1 spec inactive | KCNK9 uninduced inactive
CSc1ccc(CN(C)CC(=O)Nc2ccc(C)cc2Br)cc1	none | KCNK9 block conf inactive | Kir2-1 spec inactive | KCNK9 uninduced inactive
CCN1CCN(S(=O)(=O)c2ccc(Cl)c(C(=O)N(C)CCOc3ccc(Cl)cc3)c2)CC1	none
CCCCc1nc2ccccc2c(C(=O)O)c1C	none
CCC1(c2ccccc2)NC(=O)N(CC(=O)NNC(=O)c2ccc(F)cc2)C1=O (stereo not given)	none (no result: KCNQ1 block, KCNK9 block, hERG rescue, Kir21 inh, KCNQ1 pot)
CCCCNC(=O)c1onc(CSc2ccc(F)cc2)c1C(=O)NCCCC	none | KCNK9 block conf inactive | Kir2-1 spec inactive | KCNK9 uninduced inactive
CCC1=C(OC(=O)N(CC)CC)N2C(=O)OC(=NCCc3c[nH]c4ccccc34)[C@]2(Cc2ccccc2)[C@H]2C1=CC[C@H]1C(=O)N(C)C(=O)[C@H]12	KCNK9 block -9.5 | KCNK9 block conf 41% | Kir2-1 spec inactive | KCNK9 uninduced 40%
CN(C)CC/C=C1/c2ccccc2Sc2ccc(Cl)cc21	Kir21 inh -4.28 | KCNK9 block conf inactive | Kir2-1 spec inactive | KCNK9 uninduced inactive
CCOc1ccc(OCc2ccc(C(=O)N3CCOCC3)cc2)cc1	none
Cc1cc(C2N=C(N)Nc3nc4ccccc4n32)c(C)n1-c1ccccc1Cl (stereo not given)	KCNK9 block -8.69 | KCNK9 block conf 52.0% | Kir2-1 spec inactive | KCNK9 uninduced 39.0%
CC(C)(C)C(=O)[C@H]1[C@H](c2ccccc2)[C@@]2(N=C(c3ccccc3)OC2=O)C2c3ccccc3C=NN21 (stereo not given in full)	KCNK9 block -9.71 | KCNK9 block conf 29.0% | Kir2-1 spec inactive | KCNK9 uninduced inactive
Cc1ccc(CN2CCN(/N=C/c3ccc(C)s3)CC2)c(C)c1	none | KCNK9 block conf inactive | Kir2-1 spec inactive | KCNK9 uninduced inactive
O=C(COC(=O)c1ccc(S(=O)(=O)N2CCCCC2)cc1)NCc1ccc(F)cc1	none (no result: KCNQ1 block, KCNK9 block, hERG rescue, Kir21 inh, KCNQ1 pot)
Cc1cc(-c2ccccc2)nc(N/N=C/c2ccc(O)cc2O)n1	KCNK9 block -15 | KCNK9 block conf 75% | Kir2-1 spec inactive | KCNK9 uninduced 33%
CC(NC(=O)CCCCCN1C(=O)c2ccccc2C1=O)c1ccc2c(c1)CCCC2 (stereo not given)	none | KCNK9 block conf inactive | Kir2-1 spec inactive | KCNK9 uninduced inactive
Cc1ccc(CN2CCN(/N=C/c3cccn3C)CC2)c(C)c1	none
C=CCn1c(SCc2c(C)noc2C)nc2ccccc2c1=O	none

Compound activity deposited in PubChem BioAssay by Johns Hopkins Ion Channel Center.
